From ChEMBL document CHEMBL4229355, “Synthesis of 3'-halo-5'-norcarbocyclic nucleoside phosphonates as potent anti-HIV agents” (Eur J Med Chem, 2018)
Activity calls are given as the source filed them. The calls are words filed in the database; no cut-off is given here.

Assays:
[1] = Cytotoxicity against human PBMC assessed as reduction in cell growth after 7 days by MTT assay; type: cell-based
Procedure, shortened: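 Percent cell viability plotted against compound concentration and fitted to quadratic curves; CC₅₀ is the concentration reducing cell growth by 50%.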

Human alphaherpesvirus 2 = assay: Antiviral activity against HSV-2; type: functional, organism-based
[2] = test system: Human immunodeficiency virus 1; assay: Antiviral activity against HIV1 LAI infected in PHA-P activated human PBMC assessed as reduction in viral replication preincubated with cells for 30 mins followed by viral infection and measured at day 7 post infection by reverse transcriptase activity-based assay; type: functional, organism-based; details: Human immunodeficiency virus 1, LAI
Procedure, shortened: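 PHA-P-activated PBMCs (1.5 × 10⁵ cells) pre-treated 30 min with increasing compound concentrations, then infected with HIV-1 LAI at 100 TCID₅₀; supernatants harvested day 7 post-infection and stored at −20 °C. Percent inhibition of RT activity plotted against concentration and fitted to quadratic curves to give EC₅₀. Mean from 3 blood donors.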

Chikungunya virus = assay: Antiviral activity against Chikungunya virus; type: functional, organism-based
Zika virus = assay: Antiviral activity against Zika virus; type: functional, organism-based
Human alphaherpesvirus 1 = assay: Antiviral activity against HSV-1; type: functional, organism-based
dengue virus type 2 = assay: Antiviral activity against Dengue virus 2; type: functional, organism-based

SMILES	CC50 at 168 h [1] [µM]	Activity (Human alphaherpesvirus 2)	EC50 [2] [µM]	Activity (Chikungunya virus)	Activity (Zika virus)	Activity (Human alphaherpesvirus 1)	Activity (dengue virus type 2)
O=P(O)(O)CO[C@H]1C[C@@H](n2cnc3c(NC4CC4)ncnc32)C=C1I (racemic)	≥ 10	inactive	≥ 10	inactive	inactive	inactive	inactive
Nc1nc(O)c2ncn([C@H]3C=C(I)[C@@H](OCP(=O)(O)O)C3)c2n1 (racemic)	≥ 10	inactive	≥ 10	inactive	inactive	inactive	inactive
C[C@H](Cn1cnc2c(N)ncnc21)OCP(=O)(O)O [TENOFOVIR ANHYDROUS]	≥ 10		1.1				
O=P(O)(O)CO[C@H]1C[C@@H](n2cnc3c(O)ncnc32)C=C1I (racemic)	≥ 10	inactive	≥ 10	inactive	inactive	inactive	inactive
Nc1ncnc2c1ncn2[C@H]1C=C(F)[C@@H](OCP(=O)(O)O)C1 (racemic)	≥ 10	inactive	0.88	inactive	inactive	inactive	inactive
Nc1ncnc2c1ncn2[C@H]1C=C(I)[C@@H](OCP(=O)(O)O)C1 (racemic)	≥ 10	inactive	5.9	inactive	inactive	inactive	inactive
Nc1nc2c(ncn2[C@H]2C=C(F)[C@@H](OCP(=O)(O)O)C2)c(=O)[nH]1 (racemic)	≥ 10	inactive	≥ 10	inactive	inactive	inactive	inactive
